Activity calls are given as the source filed them. No cut-off for these calls is given here.
Assays:
Jurkat = assay: Antiproliferative activity against human Jurkat cells measured after 7 days by Celltiter-glo assay; format: functional, cell-based; settings: 168 h
How it was run: (§1)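 Cells maintained in RPMI1640 with 10% FBS at 37 °C, 5% CO2. Seeded the day before dosing, grown 12 h, then exposed to graded compound concentrations for 7 days. CellTiter-Glo reagent added, 10 min at room temperature, luminescence read. Inhibition % = (1-(RLU compound - RLU blank)/(RLU DMSO - RLU blank))×100. IC50 from nonlinear regression, normalized dose-response fit.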

MDA-MB-231 [1] = assay: Potency index, ratio of BKM120 IC50 to test compound IC50 for antiproliferative activity against human MDA-MB-231 cells; format: functional
SW-620 = assay: Antiproliferative activity against human SW620 cells measured after 7 days by Celltiter-glo assay; format: functional, cell-based; settings: SW-620, 168 h; how it was run: as §1
MDA-MB-468 [2] = assay: Induction of apoptosis in human MDA-MB-468 cells assessed as early apoptotic cells at 1 uM measured after 72 hrs by Annexin V-FITC/propidium iodide staining based flow cytometry (reference value: 3.88%); format: functional
Mus musculus = assay: In vivo inhibition of PI3K in BALB/c mouse xenografted with human MDA-MB-468 cells assessed as reduction in BRCA2 expression at 50 mg/kg, ip administered every 2 days for 34 days measured post-last dose by Western blot analysis; format: functional, organism-based
HCT-116 [3] = assay: Potency index, ratio of BKM120 IC50 to test compound IC50 for antiproliferative activity against human HCT116 cells; format: functional
A2780 = assay: Antiproliferative activity against human A2780 cells measured after 7 days by Celltiter-glo assay; format: functional, cell-based; settings: A2780, 168 h; how it was run: as §1
HCT-116 [4] = assay: Antiproliferative activity against human HCT116 cells measured after 7 days by Celltiter-glo assay; format: functional, cell-based; settings: HCT-116, 168 h; how it was run: as §1
HCC1937 = assay: Antiproliferative activity against human HCC1937 cells measured after 7 days by Celltiter-glo assay; format: functional, cell-based; settings: HCC1937, 168 h; how it was run: as §1
MDA-MB-468 [5] = assay: Induction of DNA damage in human MDA-MB-468 cells at 1 uM measured after 72 hrs by comet assay; format: functional, cell-based
How it was run: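 MDA-MB-468 cells treated for 72 h, harvested and run in a neutral comet assay. Ethidium bromide staining after electrophoresis. About 200 cell images per group analysed with CASP. DNA damage scored as tail intensity (percentage DNA in tail) and olive tail moment. Mean ± SD of three independent experiments.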

Ramos = assay: Antiproliferative activity against human Ramos cells measured after 7 days by Celltiter-glo assay; format: functional, cell-based; settings: 168 h; how it was run: as §1
MDA-MB-468 [6] = assay: Inhibition of PI3K in human MDA-MB-468 cells assessed as reduction in BRCA1 mRNA level at 1 uM by Trizol reagent-based RT-PCR analysis; format: cell-based
How it was run: (§2)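 Total RNA from treated MDA-MB-468 cells extracted with TRIzol. BRCA1 or BRCA2 mRNA quantified by real-time PCR with GAPDH as internal control. Results given as fold change relative to the internal control. Mean ± SD of three independent experiments.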

[7] = Toxicity in BALB/c mouse xenografted with human MDA-MB-468 cells assessed as mortality at 50 mg/kg, ip administered every 2 days for 34 days; format: organism-based; settings: in vivo
How it was run: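 Nude mice bearing subcutaneous right-flank MDA-MB-468 tumours (2 × 10^6 exponential-phase cells implanted). Randomised at about 100 mm³ tumour volume; 6 mice per group. Dosed ip every 2 days for 34 days. Vehicle controls received PBS with 5% DMSO. Body weight and tumour size recorded every 2 days; tumour volume calculated as ab²/2 from caliper diameters.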

MDA-MB-231 [8] = assay: Antiproliferative activity against human MDA-MB-231 cells measured after 7 days by Celltiter-glo assay; format: functional, cell-based; settings: MDA-MB-231, 168 h; how it was run: as §1
BXPC-3 = assay: Antiproliferative activity against human BxPC3 cells measured after 7 days by Celltiter-glo assay; format: functional, cell-based; settings: BXPC-3, 168 h; how it was run: as §1
A549 = assay: Antiproliferative activity against human A549 cells measured after 7 days by Celltiter-glo assay; format: functional, cell-based; settings: A549, 168 h; how it was run: as §1
MDA-MB-468 [9] = assay: Inhibition of PI3K in human MDA-MB-468 cells assessed as reduction in BRCA2 mRNA level at 1 uM by Trizol reagent-based RT-PCR analysis; format: cell-based; how it was run: as §2
[10] = target: Phosphatidylinositol 4,5-bisphosphate 3-kinase catalytic subunit gamma isoform (Homo sapiens, UniProt P48736); assay: Inhibition of PI3Kgamma (unknown origin) using PIP2 as substrate measured after 1 hr by ADP-glo plus luminescence assay
Sequence of Phosphatidylinositol 4,5-bisphosphate 3-kinase catalytic subunit gamma isoform (P48736 whole entry, canonical isoform): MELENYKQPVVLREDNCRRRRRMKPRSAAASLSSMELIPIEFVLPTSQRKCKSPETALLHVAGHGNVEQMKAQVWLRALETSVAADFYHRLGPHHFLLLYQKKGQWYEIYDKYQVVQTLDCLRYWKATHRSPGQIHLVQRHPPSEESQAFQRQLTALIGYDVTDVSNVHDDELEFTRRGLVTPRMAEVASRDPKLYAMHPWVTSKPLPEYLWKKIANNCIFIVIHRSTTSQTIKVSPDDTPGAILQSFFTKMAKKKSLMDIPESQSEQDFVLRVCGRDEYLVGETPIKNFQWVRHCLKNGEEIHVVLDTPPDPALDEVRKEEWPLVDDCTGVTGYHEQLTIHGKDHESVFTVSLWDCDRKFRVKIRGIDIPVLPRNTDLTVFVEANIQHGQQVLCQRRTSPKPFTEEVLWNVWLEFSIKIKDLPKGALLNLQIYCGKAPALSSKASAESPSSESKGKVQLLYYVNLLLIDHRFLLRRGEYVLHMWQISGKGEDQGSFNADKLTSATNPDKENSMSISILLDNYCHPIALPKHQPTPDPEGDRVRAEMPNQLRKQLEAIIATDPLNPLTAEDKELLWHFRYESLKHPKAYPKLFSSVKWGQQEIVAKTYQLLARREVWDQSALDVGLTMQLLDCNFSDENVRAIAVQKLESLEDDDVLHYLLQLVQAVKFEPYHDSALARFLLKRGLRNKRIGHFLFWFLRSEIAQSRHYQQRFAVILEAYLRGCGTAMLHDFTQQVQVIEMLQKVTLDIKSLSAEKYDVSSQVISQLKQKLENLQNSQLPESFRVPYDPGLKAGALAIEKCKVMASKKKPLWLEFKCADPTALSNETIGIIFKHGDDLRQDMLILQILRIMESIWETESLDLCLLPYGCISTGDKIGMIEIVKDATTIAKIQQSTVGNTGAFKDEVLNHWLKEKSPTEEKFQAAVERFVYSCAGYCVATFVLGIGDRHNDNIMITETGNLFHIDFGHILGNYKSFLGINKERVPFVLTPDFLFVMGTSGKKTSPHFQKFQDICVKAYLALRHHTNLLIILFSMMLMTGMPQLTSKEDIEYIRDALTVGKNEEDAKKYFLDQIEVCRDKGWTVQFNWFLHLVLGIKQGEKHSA

MDA-MB-468 [11] = assay: Induction of apoptosis in human MDA-MB-468 cells assessed as late apoptotic cells at 1 uM measured after 72 hrs by Annexin V-FITC/propidium iodide staining based flow cytometry (reference value: 0.78%); format: functional
MDA-MB-468 [12] = assay: Induction of apoptosis in human MDA-MB-468 cells assessed as viable cells at 1 uM measured after 72 hrs by Annexin V-FITC/propidium iodide staining based flow cytometry (reference value: 95.2%); format: functional; settings: MDA-MB-468, 72 h, read-out: Activity
MDA-MB-468 [13] = assay: Inhibition of PI3K in human MDA-MB-468 cells assessed as reduction in RAD51 foci formation at 1 uM measured after 72 hrs by DAPI staining based immunofluorescence microscopic analysis; format: cell-based
How it was run: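 RAD51 foci in MDA-MB-468 cells on coverslips after 72 h drug exposure. Cells fixed (3% formaldehyde), permeabilized (0.1% Triton X-100), blocked in 10% FBS/PBS, incubated overnight at 4 °C with rabbit anti-RAD51 polyclonal, then secondary antibody plus DAPI. Foci and percent positive cells (>5 foci per cell) counted from about 200 cells. Mean ± SD of three independent experiments.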

MDA-MB-468 [14] = assay: Induction of apoptosis in human MDA-MB-468 cells xenografted in BALB/c mouse assessed as increase in cleaved PARP expression at 50 mg/kg, ip administered every 2 days for 34 days measured post last dose by Western blot analysis; format: functional, organism-based
MDA-MB-468 [15] = assay: Induction of apoptosis in human MDA-MB-468 cells assessed as necrotic cells at 1 uM measured after 72 hrs by Annexin V-FITC/propidium iodide staining based flow cytometry (reference value: 0.13%); format: functional
MDA-MB-468 [16] = assay: Antiproliferative activity against human MDA-MB-468 cells measured after 7 days by Celltiter-glo assay; format: functional, cell-based; settings: MDA-MB-468, 168 h; how it was run: as §1
CAKI-1 = assay: Antiproliferative activity against human CAKI-1 cells measured after 7 days by Celltiter-glo assay; format: functional, cell-based; settings: CAKI-1, 168 h; how it was run: as §1
DU-145 [17] = assay: Antiproliferative activity against human DU145 cells measured after 7 days by Celltiter-glo assay; format: functional, cell-based; settings: DU-145, 168 h; how it was run: as §1
MDA-MB-468 [18] = assay: Inhibition of PI3K in human MDA-MB-468 cells assessed as reduction in BRCA1 mRNA level at 1 uM in presence of PARP inhibitor olaparib by Trizol reagent-based RT-PCR analysis; format: cell-based; how it was run: as §2
DU-145 [19] = assay: cells; settings: Homo sapiens, DU-145, 168 h, read-out: pIC50 (converted)
MDA-MB-468 [20] = assay: cells; settings: Homo sapiens, MDA-MB-468, 168 h, read-out: pIC50 (converted)

Nc1cc(C(F)(F)F)c(-c2nc3c(c(N4CCOCC4)n2)CCN(C(=O)c2cc(Cc4n[nH]c(=O)c5ccccc45)ccc2F)C3)cn1
IC50 (Jurkat): 933 nM
Ratio IC50 (MDA-MB-231 [1]): >=4
IC50 (SW-620): 2820 nM
Activity (MDA-MB-468 [2]): 21.9%
inhibition (Mus musculus): Active
Ratio IC50 (HCT-116 [3]): >=4
IC50 (A2780): 398 nM
IC50 (HCT-116 [4]): 871 nM
IC50 (HCC1937): 1050 nM
Activity (MDA-MB-468 [5]): Active
IC50 (Ramos): 1070 nM
inhibition (MDA-MB-468 [6]): Active
Activity [7]: Non-Toxic
IC50 (MDA-MB-231 [8]): 1000 nM
IC50 (BXPC-3): 1070 nM
IC50 (A549): 537 nM
inhibition (MDA-MB-468 [9]): Active
IC50 [10]: 832 nM
Activity (MDA-MB-468 [11]): 21%
viability at 1 µM (MDA-MB-468 [12]): 55.7%
inhibition (MDA-MB-468 [13]): Active
Activity (MDA-MB-468 [14]): Active
Activity (MDA-MB-468 [15]): 1.44%
IC50 (MDA-MB-468 [16]): 977 nM
IC50 (CAKI-1): 955 nM
IC50 (DU-145 [17]): 891 nM

Nc1cc(C(F)(F)F)c(-c2cc(N3CCOCC3)nc(N3CCOCC3)n2)cn1 [BUPARLISIB]
inhibition (MDA-MB-468 [18]): Active
IC50 (Jurkat): 1410 nM
IC50 (SW-620): 5130 nM
Activity (MDA-MB-468 [2]): 6.13%
IC50 (DU-145 [19]): 1170 nM
IC50 (A2780): 417 nM
IC50 (HCT-116 [4]): 3630 nM
IC50 (HCC1937): 6310 nM
Activity (MDA-MB-468 [5]): Active
IC50 (Ramos): 3630 nM
inhibition (MDA-MB-468 [6]): Active
IC50 (MDA-MB-231 [8]): 6030 nM
IC50 (BXPC-3): 4070 nM
IC50 (A549): 1700 nM
inhibition (MDA-MB-468 [9]): Active
IC50 (MDA-MB-468 [20]): 1290 nM
Activity (MDA-MB-468 [11]): 1.82%
viability at 1 µM (MDA-MB-468 [12]): 91.9%
inhibition (MDA-MB-468 [13]): Active
Activity (MDA-MB-468 [15]): 0.16%
IC50 (MDA-MB-468 [16]): 3980 nM
IC50 (CAKI-1): 2750 nM
IC50 (DU-145 [17]): 3800 nM
